HCV core dimer – blocks dimerization of HCV core protein; inhibition, % at 5 µM; AID 1899; 300,000 compounds, 0.33% hits; TR-FRET GST/Flag-core106 dimerization, 1536-well;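 active = inhibition above the mean of all tested compounds plus 3 SD, set per screening campaign, cut at about 45% in these data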
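Assay system – GST-tagged and Flag-tagged HCV core protein residues 1-106 · Quantity – core106 proteins, GST 13.5 nM and Flag 17 nM · Benchmarks – unlabelled core106 and no-GST-core106 wells · Read-out basis – percent inhibition of core106 dimerization signal · Detection – time-resolved FRET, ex 340 nm, em 617 and 671 nm · Schedule – 4 h at 22.5 °C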
PRMT1 inh – blocks human protein arginine methyltransferase 1; recombinant PRMT1, activity-based probe fluorescence polarization; inhibition, % at 2.79 µM; 370,000 compounds, 1.3% hits;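 active = inhibition above about 21% made by adding two undisclosed values, limit read from the data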
A3G deaminase – inhibitors of human APOBEC3G DNA deaminase | Q9HC16 | recombinant A3G, ssDNA deamination FAM/TAMRA fluorescence | inhibition, % at 20 µM | 330,000 compounds, 0.28% hits | AID 493012;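 active = inhibition of at least 40% at 20 µM, with no more than 30% in the related APOBEC3A deaminase screen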;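 also: plate controls were DMSO wells with A3G for no effect and wells lacking A3G enzyme for full effect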
Target sequence (Q9HC16 whole entry, looked up): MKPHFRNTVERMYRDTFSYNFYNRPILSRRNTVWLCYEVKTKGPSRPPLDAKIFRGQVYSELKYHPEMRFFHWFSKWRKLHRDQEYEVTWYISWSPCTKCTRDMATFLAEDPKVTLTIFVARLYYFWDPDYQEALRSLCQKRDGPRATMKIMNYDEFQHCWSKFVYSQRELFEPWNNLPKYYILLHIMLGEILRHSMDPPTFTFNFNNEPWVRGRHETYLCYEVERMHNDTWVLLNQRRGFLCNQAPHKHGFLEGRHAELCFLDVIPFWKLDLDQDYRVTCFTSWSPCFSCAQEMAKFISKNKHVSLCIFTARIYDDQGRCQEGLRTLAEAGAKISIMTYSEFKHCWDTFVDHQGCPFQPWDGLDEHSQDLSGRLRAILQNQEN
NS3 helicase inh – blocks Hepatitis C virus NS3 helicase unwinding; inhibition, % at 10.9 µM; NS3 helicase DNA unwinding, Cy5 molecular beacon fluorescence; 290,000 compounds, 0.56% hits;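 active = inhibition above the mean of all tested compounds plus 3 SD, set per campaign, cut at about 35% in these data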;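 also: 0% = DMSO wells and 100% = thioflavine S control wells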
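System: NS3 helicase fragment of HCV / Schedule: 1 h at 25 °C / Control set: DMSO alone as 0% and 110 µM thioflavine S as 100% / Reagent: Cy5/quencher beacon DNA duplex and ATP to start / Technique: Cy5 fluorescence / Replication: singlicate / Evaluation: % inhibition of end-to-start signal ratio versus controls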
ABHD5-PLIN5 inh – blocks binding of human ABHD5 to perilipin-5; Q00G26+Q8WTS1; Split G. princeps luciferase complementation, luminescence, 4 h; inhibition, % at 4 µM; 360,000 compounds, 0.78% hits; AID 602281;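 active = inhibition above the mean inhibition across every tested compound plus 3 SD, cut at about 22% in these data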;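 also: 0% = DMSO only wells and the 100% control is not disclosed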
A3A deaminase – inhibitors of human APOBEC3A DNA deaminase. 330,000 compounds, 0.41% hits. recombinant A3A, FAM/TAMRA ssDNA deamination fluorescence. inhibition, % at 20 µM. AID 493011. P31941;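 active = at least 40% inhibition at 20 µM here, with at most 30% in a related deaminase screen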;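 also: plate controls were A3A with DMSO for no effect and wells lacking A3A enzyme for full effect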
Target sequence (P31941 whole entry, looked up): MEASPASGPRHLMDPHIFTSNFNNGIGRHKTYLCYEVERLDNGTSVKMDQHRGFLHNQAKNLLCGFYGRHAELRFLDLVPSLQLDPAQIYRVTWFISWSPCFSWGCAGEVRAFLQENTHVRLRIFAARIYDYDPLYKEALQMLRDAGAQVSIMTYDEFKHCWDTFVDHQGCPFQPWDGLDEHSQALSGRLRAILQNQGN
PRMT1 confirm – confirmation of human PRMT1 inhibitors; shares compounds with PRMT1 inh; recombinant His-PRMT1, activity-based probe fluorescence polarization; inhibition, % at 2.79 µM; 3,300 compounds, 42% hits;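 active = mean inhibition across replicates above the hit cutoff derived for the earlier primary screen, cut at about 22% in these data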
The depositor's hits bear a star; nt = no result shown; ! = not confirmed by another sample. Sampled rows, rich in hits. Any-hit rate of the full collection: about 2.9%.

SMILES	HCV core dimer	PRMT1 inh	A3G deaminase	NS3 helicase inh	ABHD5-PLIN5 inh	A3A deaminase	PRMT1 confirm
CCN(CC)c1ccc(SS(=O)(=O)O)cc1	-14.2	75.0*	9.7	0.9	-27.9	-0.7	82.9*
CCCCN=Cc1c(C)[nH]n(-c2ccccc2)c1=S	-4.3	26.1*	22.5	0.8	-13.9	2.1	2.6
COc1ccccc1C(=O)NC1CCCCN(Cc2cccc(C(F)(F)F)c2)C1=O (centres undefined)	nt	-7.9	nt	nt	nt	nt	nt
Nc1c(C(=O)O)sc2nc(-c3ccccc3)c3c(c12)CCCC3	33.2	26.9*	3.0	15.8	-10.3	-0.9	4.7
O=C1/C(=C\c2ccccc2)CCc2c1[nH]c1ccccc21	-1.8	1.1	-2.7	0.0	-11.4	-0.8	nt
O=C(O)/C=C(/c1ccccc1)C(F)(F)F	nt	7.1	nt	nt	0.9	nt	nt
Cc1cc2cc(CNC(=O)c3ccco3)ccc2n1C	24.0	35.8*	23.1	nt	12.8	14.6	2.0
COc1ccc(Br)cc1/C=N/NC(=O)CNC(=O)/C=C/c1ccccc1	10.8	0.6	0.9	-7.9	15.1	0.9	nt
COc1ccc(CCNC2CC(=O)N(CCc3ccc(OC)c(OC)c3)C2=O)cc1OC (centres undefined)	nt	54.3*	nt	27.5	5.3	nt	1.1
O=C(NCc1ccncc1)C1Cc2c(-c3ccc4c(c3)OCO4)ccnc2O1 (centres undefined)	nt	39.9*	nt	nt	-0.2	nt	11.5
COC(=O)C1=C(C)N(C)C(=NCc2ccc(OC)cc2)NC1c1cccc(C(F)(F)F)c1 (centres undefined)	nt	-4.3	nt	nt	nt	nt	nt
Cc1ccc(OCCC(=O)OCC(=O)Nc2ccc3c(c2)OCCO3)cc1	-2.1	32.1*	-4.9	nt	1.5	0.2	8.8
Cc1cccc(N2C(=O)CC(n3ccnc3)C2=O)c1C (centres undefined)	-4.2	36.2*	6.4	-0.5	-2.0	2.4	5.6
CCNc1nc(SCC(N)=O)nc2sc3c(c12)CCN(C)C3	nt	60.5*	0.5	25.3	-7.7	1.1	16.1
Cc1cc(F)ccc1-c1cc(C(=O)NCc2cccc(C(F)(F)F)c2)[nH]n1	nt	0.2	nt	nt	-8.1	nt	nt
C=C1/C=C(\C)[C@](C)(O)C[C@H](O)CC(=O)[C@H](O)[C@@H](O)[C@H](C)C[C@H](C)OC(=O)/C(C)=C/CC/C=C/[C@@H]2O[C@H]2C[C@H](C)C1	nt	nt	13.5	nt	nt	2.5	nt
Cc1ccc(-c2csc3ncn(C(C)C(=O)O)c(=O)c23)cc1 (centres undefined)	5.3	4.1	-6.9	6.3	-0.3	-2.6	nt
CCOC(=O)C1(C)CCN1C(=O)c1cncc(Br)c1 (centres undefined)	nt	-2.7	nt	nt	2.4	nt	nt
Cn1c(=O)c2c([nH]c(=S)n2CCCc2ccccc2)n(C)c1=O	-5.5	40.9*	-6.6	17.3	-9.7	-9.3	64.2*
Cc1cc(C)n2cc(CSCc3ccco3)nc2n1	6.1	2.9	-2.4	-8.1	2.3	4.1	nt
CCOC(=O)c1[nH]c(=S)n(-c2ccccc2)c1C(=O)OCC	nt	48.2*	nt	nt	-4.5	nt	7.1
CC(C)c1ccc(C2CC(=O)N3CN(Cc4ccco4)CSC3=C2C#N)cc1 (centres undefined)	5.6	19.1	0.6	23.7	-6.1	1.7	nt
CC(=O)Nc1ccc(SCCN2CC[C@@H](C)CCC2=O)cc1	nt	24.9*	-3.5	nt	-12.6	-0.6	29.8*
CCCC(c1nnnn1CCOC)N(Cc1cc2cc(C)c(C)cc2[nH]c1=O)CC1CCCO1 (centres undefined)	4.4	26.4*	-0.6	-5.3	-7.5	1.8	-3.3
Cc1[nH]c(=O)sc1C(=O)NCc1ccc([N+](=O)[O-])cc1	nt	0.0	nt	nt	5.3	nt	nt
SMILES	HCV core dimer	PRMT1 inh	A3G deaminase	NS3 helicase inh	ABHD5-PLIN5 inh	A3A deaminase	PRMT1 confirm
O=C(Nc1ccc(Cl)cc1)NC1CCCCC1Cc1ccco1 (centres undefined)	5.1	-2.9	-1.5	9.8	-7.5	0.6	nt
CC(C)[C@H](NC(=O)OC(C)(C)C)c1cc(C(=O)N[C@@H](C)c2ccccc2)c(N)s1	nt	7.1	nt	nt	-0.6	nt	nt
NC(=O)C1CCN(C(=S)c2ccc(-c3ccc(Br)cc3)o2)CC1	-9.3	45.6*	16.8	2.8	-1.2	-2.6	60.2*
O=C(Nc1ccccc1F)c1ccc2ncsc2c1	1.3	14.4	-3.2	1.0	-10.0	3.2	nt
C[n+]1c2cc(N)ccc2cc2ccc(N)cc21	nt	147.3*	nt	nt	-21.8	nt	141.6*
Cc1[nH]nc2c1C1(CCN(Cc3ccccc3)CC1)C(C#N)=C(N)O2	-0.7	34.3*	-6.3	-1.8	-6.2	-9.3	1.4
CC(C)N(C(=O)c1nn(C)c2c1CSc1ccccc1-2)C1CCCCC1	11.1	39.3*	-4.2	0.8	2.4	-3.4	13.8
Cc1ccc(C2=NN=C(NC(=O)C(F)(F)F)SC2)cc1	nt	57.6*	nt	0.0	-20.8	nt	60.9*
COc1ccc(NC(C)=O)cc1NC(C)C(=O)Nc1cccc(S(=O)(=O)N2CCOCC2)c1 (centres undefined)	nt	-2.9	3.1	nt	-2.5	2.3	nt
COc1ccccc1/C=C/C=N/n1c(-c2cc(-c3ccccc3)n[nH]2)n[nH]c1=S	10.4	26.1*	9.7	0.0	-12.0	2.3	22.6*
CN(C)C1=NCCN1CCc1ccc(F)cc1	6.1	0.5	-2.1	nt	-5.6	-1.3	nt
COc1ccc([C@@H]2C[C@H]3[C@@H](CN2S(=O)(=O)c2ccccc2)C(=O)C[C@@H](c2cccc4ccccc24)N3S(=O)(=O)c2ccc(C)cc2)cc1	nt	3.7	nt	nt	4.4	nt	nt
O=C(NN1C(=O)/C(=C/c2cccs2)SC1=S)c1cccnc1	-1.2	26.6*	-1.8	6.2	-6.2	-0.2	-0.7
O=C(CSc1nccn(-c2cccc(F)c2)c1=O)Nc1ccc(Cl)cc1F	10.5	74.5*	-15.9	6.2	-17.5	-4.8	69.5*
COCCNC(=S)c1ccc(Br)cc1	-0.7	35.9*	8.1	1.9	-5.3	-2.1	8.1
CN(Cc1ccc(F)cc1)C(=O)CN1C(=O)C2(OCCCO2)c2ccccc21	nt	0.1	nt	nt	nt	nt	nt
CC(C)CC(N)c1csc(Nc2ccc(C(F)(F)F)cn2)n1 (centres undefined)	nt	2.2	nt	nt	1.2	nt	nt
COc1ccc(S[C@]2(C(=O)N(C)C)CC(=O)N(S(=O)(=O)c3ccc(F)cc3)[C@@H]2c2ccc(OC)cc2)cc1	nt	26.4*	nt	nt	nt	nt	27.5*
CCCCCCC(=O)N(O)C1CC(=O)N(c2ccc(C)cc2)C1=O (centres undefined)	3.1	87.3*	39.2	19.3	8.3	-0.3	90.9*
Cn1nnnc1SCC(=O)NCc1ccco1	-1.9	-0.6	-4.0	0.6	1.9	-2.1	nt
Nc1[nH]c(C(=O)c2ccccc2)c(-c2ccccn2)c1C(=O)c1c[nH]c2ccc(Br)cc12	nt	27.3*	nt	nt	nt	nt	2.0
